From ChEMBL document CHEMBL1125799, “Gossypol and derivatives: a new class of aldose reductase inhibitors” (J Med Chem, 1991)

Experiments:
[1] = biological target: T1, Aldo-keto reductase family 1 member B1 (Homo sapiens, UniProt P15121); assay: The compound was tested for inhibitory activity against Aldose reductase from human placenta
Summary of the method: (§1)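 Aldose reductase purified from human placenta, with NADP present throughout purification and storage, kept at –20 °C. Assay in 0.1 M sodium phosphate pH 7 with 10 mM D,L-glyceraldehyde substrate and 0.1 mM NADPH at 25 ± 1 °C. NADPH oxidation followed as A340 decrease. Initial rates corrected for the rate without aldehyde substrate. Ki derived from Dixon plots.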

[2] = biological target: T1, Aldo-keto reductase family 1 member B1; assay: The compound was tested for inhibitory activity against aldose reductase from human placenta; summary of the method: as §1

Row | Ki [1] [µM] | Ki [2] [µM] | Structure (SMILES)
1 | 4.3 |  | COc1c(-c2c(C)cc3c(C(C)C)c(O)c(O)c(CO)c3c2OC)c(C)cc2c(C(C)C)c(O)c(O)c(CO)c12
2 | 56 |  | COc1c(OC)c(C=O)c2c(OC)c(-c3c(C)cc4c(C(C)C)c(OC)c(OC)c(C=O)c4c3OC)c(C)cc2c1C(C)C
3 |  | 0.15 | Cc1cc2c(C(C)C)c(O)c(O)c3c2c(c1-c1c(C)cc2c(C(C)C)c(O)c(O)c4c2c1OC4=O)OC3=O
4 | 2.8 |  | COc1c(-c2c(C)cc3c(C(C)C)c(O)c(O)c(C#N)c3c2OC)c(C)cc2c(C(C)C)c(O)c(O)c(C#N)c12
5 |  | 0.31 | COc1c(-c2c(C)cc3c(C(C)C)c(O)c(O)c(C=O)c3c2OC)c(C)cc2c(C(C)C)c(O)c(O)c(C=O)c12
6 |  | 6.8 | CCC(=O)Oc1c(-c2c(C)cc3c(C(C)C)c(O)c(O)c(C#N)c3c2OC(=O)CC)c(C)cc2c(C(C)C)c(O)c(O)c(C#N)c12
7 | 2.5 |  | Cc1cc2c(C(C)C)c(O)c(O)c(C#N)c2c(OC(=O)C(C)(C)C)c1-c1c(C)cc2c(C(C)C)c(O)c(O)c(C#N)c2c1OC(=O)C(C)(C)C
8 | 1.3 |  | C/C=C/C(=O)Oc1c(-c2c(C)cc3c(C(C)C)c(O)c(O)c(C#N)c3c2OC(=O)/C=C/C)c(C)cc2c(C(C)C)c(O)c(O)c(C#N)c12
9 | 9.7 |  | COc1c(OC)c(C=O)c2c(O)c(-c3c(C)cc4c(C(C)C)c(OC)c(OC)c(C=O)c4c3O)c(C)cc2c1C(C)C
10 |  | 3.1 | CCCCCC(=O)Oc1c(-c2c(C)cc3c(C(C)C)c(O)c(O)c(C#N)c3c2OC(=O)CCCCC)c(C)cc2c(C(C)C)c(O)c(O)c(C#N)c12
11 | 7.8 |  | Cc1cc2c(C(C)C)c(O)c(O)c(/C=N/O)c2c(O)c1-c1c(C)cc2c(C(C)C)c(O)c(O)c(/C=N/O)c2c1O
12 | 9.3 |  | Cc1cc2c(C(C)C)c(O)c(O)c3c2c(c1-c1c(C)cc2c(C(C)C)c(O)c(O)c4c2c1OC4=N)OC3=N
13 |  | 7.3 | CC(=O)Oc1c(-c2c(C)cc3c(C(C)C)c(O)c(O)c(C#N)c3c2OC(C)=O)c(C)cc2c(C(C)C)c(O)c(O)c(C#N)c12
14 |  | 4.7 | CCCCC(=O)Oc1c(-c2c(C)cc3c(C(C)C)c(O)c(O)c(C#N)c3c2OC(=O)CCCC)c(C)cc2c(C(C)C)c(O)c(O)c(C#N)c12
15 |  | 5.3 | CCCC(=O)Oc1c(-c2c(C)cc3c(C(C)C)c(O)c(O)c(C#N)c3c2OC(=O)CCC)c(C)cc2c(C(C)C)c(O)c(O)c(C#N)c12

Row | Structure (SMILES) | Ki [1] [µM] | Ki [2] [µM]
16 | COc1c(OC)c2c3c(c(-c4c(C)cc5c(C(C)C)c(OC)c(OC)c6c5c4OC6=O)c(C)cc3c1C(C)C)OC2=O |  | 48
17 | COc1c(O)c(C=O)c2c(O)c(-c3c(C)cc4c(C(C)C)c(OC)c(O)c(C=O)c4c3O)c(C)cc2c1C(C)C [6,6'-METHOXYGOSSYPOL] | 1.5 | 
18 | Cc1cc2c(C(C)C)c(O)c(O)c(C=O)c2c(O)c1-c1c(C)cc2c(C(C)C)c(O)c(O)c(C=O)c2c1O [GOSSYPOL] | 0.5 | 
